Here are results for four compounds from ChEMBL document CHEMBL3098122, “Synthesis, biological activity and structure-activity relationships of new benzoic acid-based protein tyrosine phosphatase inhibitors endowed with insulinomimetic effects in mouse C2C12 skeletal muscle cells” (Eur J Med Chem, 2014).

pIC50, pKi: −log10 of the molar value. Active and inactive are the calls of the source. The calls are words filed in the database; no cut-off is given here.

The nature of data set [1]: Cytotoxicity against mouse C2C12 cells expressing PTP1B, TC-PTP, LMW-PTP and insulin receptor assessed as cell viability after 2 hrs by MTT assay. It counts as cell-based. The arrangement: concentration or dose not given beside the values. The note with it: read-out: Activity. In a few lines:
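C2C12 myoblasts differentiated 4 days in DMEM with 2% horse serum, serum-starved 20 h; myotubes then given MTT (0.5 mg/ml final) for 2 h at 37 °C, lysed in DMSO, formazan read at 570 nm; three replicates relative to control.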
In general terms: Tetrazolium assays rely on reduction of a dye to a coloured formazan, in cell work by metabolically active cells.

The target of data set [2] is T1, Tyrosine-protein phosphatase non-receptor type 1 (Homo sapiens, UniProt P18031).
T1 sequence (P18031 whole entry): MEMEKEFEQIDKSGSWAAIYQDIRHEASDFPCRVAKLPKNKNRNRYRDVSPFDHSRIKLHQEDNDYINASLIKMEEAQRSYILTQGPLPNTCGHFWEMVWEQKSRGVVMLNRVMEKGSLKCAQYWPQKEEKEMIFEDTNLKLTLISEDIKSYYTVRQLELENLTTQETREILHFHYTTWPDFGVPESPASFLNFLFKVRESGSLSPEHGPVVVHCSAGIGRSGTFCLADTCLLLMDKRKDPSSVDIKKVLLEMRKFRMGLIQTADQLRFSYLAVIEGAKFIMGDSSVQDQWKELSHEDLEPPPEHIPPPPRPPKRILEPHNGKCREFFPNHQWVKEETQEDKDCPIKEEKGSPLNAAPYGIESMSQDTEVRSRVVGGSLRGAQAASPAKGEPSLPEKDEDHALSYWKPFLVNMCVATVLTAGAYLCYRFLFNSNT
Kind of data set: Mixed type inhibition of human recombinant PTP1B expressed in Escherichia coli TB1 using p-nitrophenylphosphate as substrate by Double reciprocal plot analysis. In a few lines:
(§1)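 PTP1B (human, GST fusion from pGEX-2T in E. coli TB1, thrombin-cleaved, gel-filtered) assayed at 37 °C, pH 7.0 β,β-dimethylglutarate buffer with 1 mM EDTA and 5 mM DTT, p-nitrophenylphosphate at seven final concentrations (0.5–25 mM) with increasing inhibitor; KOH-stopped, A400. Inhibition type from double reciprocal plots; Ki from apparent Km vs inhibitor concentration; triplicate initial rates.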

The target of data set [3] is T2, Tyrosine-protein phosphatase non-receptor type 1 (Homo sapiens) (UniProt P18031).
T2 sequence (whole entry): T1 sequence (P18031 whole entry)
Kind of data set: Reversible inhibition of human recombinant PTP1B expressed in Escherichia coli TB1 using p-nitrophenylphosphate as substrate assessed as residual activity at 25 times IC50 after 1 hr measured after 400 fold dilution. In a few lines: (§2)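 Reversibility: PTP1B preincubated 1 h at 37 °C with at least 25-fold […], DMSO in controls; mixture then diluted 400-fold in assay buffer and residual activity measured on p-nitrophenylphosphate; three replicates, mean ± SE.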

The species named for data set [4] is Homo sapiens. Kind of data set: Selectivity ratio of IC50 for TC-PTP (unknown origin) to IC50 for human recombinant PTP1B. The gist of the method: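 Commercial T-cell PTP assayed on p-nitrophenylphosphate at 37 °C, pH 7.0 β,β-dimethylglutarate buffer with 1 mM EDTA and 5 mM DTT; stopped with 1 M KOH, absorbance at 400 nm; IC50 from ratio of activity with and without inhibitor versus inhibitor concentration. Ratio lines pair this with recombinant human PTP1B measured the same way.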

For data set [5], the species on record is Homo sapiens. Kind of data set: Selectivity ratio of IC50 for human recombinant LMW-PTP IF2 to IC50 for human recombinant LMW-PTP IF1.
The species named for data set [6] is Homo sapiens. Nature of the data set: Selectivity ratio of IC50 for human recombinant LMW-PTP IF2 to IC50 for human recombinant PTP1B.
The species entered for data set [7] is Homo sapiens. Kind of data set: Selectivity ratio of IC50 for human recombinant LMW-PTP IF1 to IC50 for human recombinant PTP1B.
The target in data set [8] is T3, Low molecular weight phosphotyrosine protein phosphatase (Homo sapiens, UniProt P24666).
T3 sequence (P24666 whole entry): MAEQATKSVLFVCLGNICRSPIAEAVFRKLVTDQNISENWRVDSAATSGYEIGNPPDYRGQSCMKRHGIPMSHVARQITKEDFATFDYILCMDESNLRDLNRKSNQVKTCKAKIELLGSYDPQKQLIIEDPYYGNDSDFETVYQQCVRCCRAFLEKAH
Kind of data set: Inhibition of human recombinant LMW-PTP IF2 expressed in Escherichia coli TB1 using p-nitrophenylphosphate as substrate.

For data set [9], the target named is T1, Tyrosine-protein phosphatase non-receptor type 1. Nature of the data set: Inhibition of human recombinant PTP1B expressed in Escherichia coli TB1 using p-nitrophenylphosphate as substrate.
Data set [10] concerns the target T3, Low molecular weight phosphotyrosine protein phosphatase. Kind of data set: Inhibition of human recombinant LMW-PTP IF1 expressed in Escherichia coli TB1 using p-nitrophenylphosphate as substrate.
Data set [11] deals with T4, Tyrosine-protein phosphatase non-receptor type 2 (Homo sapiens, UniProt P17706).
T4 sequence (P17706 whole entry): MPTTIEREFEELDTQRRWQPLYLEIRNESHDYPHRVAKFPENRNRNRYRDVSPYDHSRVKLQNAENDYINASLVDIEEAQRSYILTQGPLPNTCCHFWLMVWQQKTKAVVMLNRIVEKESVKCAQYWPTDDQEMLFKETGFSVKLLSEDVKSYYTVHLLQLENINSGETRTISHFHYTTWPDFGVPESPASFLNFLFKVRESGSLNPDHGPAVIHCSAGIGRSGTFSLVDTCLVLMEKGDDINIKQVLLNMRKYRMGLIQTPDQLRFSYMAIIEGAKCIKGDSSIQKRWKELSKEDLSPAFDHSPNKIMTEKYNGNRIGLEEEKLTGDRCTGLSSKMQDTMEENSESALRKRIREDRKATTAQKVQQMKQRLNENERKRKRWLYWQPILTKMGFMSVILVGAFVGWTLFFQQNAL
Nature of the data set: Inhibition of TC-PTP (unknown origin) purchased from New England Biolabs using p-nitrophenylphosphate as substrate.

In data set [12] the target is T5, Tyrosine-protein phosphatase non-receptor type 1 (Mus musculus) (UniProt P35821).
T5 sequence (whole entry): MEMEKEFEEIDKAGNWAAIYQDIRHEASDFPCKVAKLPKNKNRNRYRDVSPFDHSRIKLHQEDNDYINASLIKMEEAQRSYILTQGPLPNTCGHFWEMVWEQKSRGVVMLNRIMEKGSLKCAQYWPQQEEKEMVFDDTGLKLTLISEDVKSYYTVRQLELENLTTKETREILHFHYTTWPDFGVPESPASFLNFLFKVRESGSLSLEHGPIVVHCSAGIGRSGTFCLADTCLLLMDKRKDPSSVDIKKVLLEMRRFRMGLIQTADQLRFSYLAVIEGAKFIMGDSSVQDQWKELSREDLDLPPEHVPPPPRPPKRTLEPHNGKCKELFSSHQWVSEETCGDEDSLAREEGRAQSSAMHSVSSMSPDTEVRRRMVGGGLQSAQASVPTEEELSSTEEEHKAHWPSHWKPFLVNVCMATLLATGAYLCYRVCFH
Kind of data set: Inhibition of PTP1B in mouse C2C12 cells assessed as increase of insulin receptor beta phosphorylation at 25 uM after 90 mins. It counts as cell-based. In a few lines: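 Differentiated, 20 h serum-starved C2C12 myotubes exposed to 25 µM compound (DMSO 1.2% final) for 90 min at 37 °C, insulin 10 nM 30 min as positive control; lysates run on SDS-PAGE, Western blot for phospho-insulin receptor β with actin loading control, densitometry; three replicates, p<0.05 versus control.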

The target in data set [13] is T2, Tyrosine-protein phosphatase non-receptor type 1 (Homo sapiens). Nature of the data set: Partial reversible inhibition of human recombinant PTP1B expressed in Escherichia coli TB1 using p-nitrophenylphosphate as substrate assessed as residual activity at 25 times IC50 after 1 hr measured after 400 fold dilution. In a few lines: as §2
Data set [14] concerns the target T1, Tyrosine-protein phosphatase non-receptor type 1. Kind of data set: Competitive inhibition of human recombinant PTP1B expressed in Escherichia coli TB1 using p-nitrophenylphosphate as substrate by Double reciprocal plot analysis. The gist of the method: as §1
In data set [15] the target is T5, Tyrosine-protein phosphatase non-receptor type 1 (Mus musculus). Nature of the data set: Inhibition of PTP1B in mouse C2C12 cells assessed as increase of 2-deoxy-D-1,2-[3H]-glucose at 25 uM after 90 mins by beta-scintillation counting. It counts as cell-based. In a few lines:
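Serum-starved differentiated C2C12 myotubes treated 90 min with 25 µM compound (1.2% DMSO) or 30 min with 10 nM insulin, then 0.1 µCi 2-deoxy-D-[1,2-3H]glucose in Ringer-Hepes for 15 min at 37 °C; cold PBS wash, 0.2 M NaOH lysis, scintillation counting normalized to Bradford protein; three replicates.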

The target of data set [16] is T1, Tyrosine-protein phosphatase non-receptor type 1. Nature of the data set: Noncompetitive inhibition of human recombinant PTP1B expressed in Escherichia coli TB1 using p-nitrophenylphosphate as substrate by Double reciprocal plot analysis. The gist of the method: as §1

With `O=C(O)c1ccc(CN2C(=O)S/C(=C\c3ccc(OCCc4ccccc4)cc3)C2=O)cc1`, in data set [1], the viability at 2 h is at least 80%. Besides, the pKi (in general, the negative decadic logarithm of the Ki, by convention in mol/L) in data set [2] was 5.64. Besides, in data set [3], the Activity was 80%. Moreover, the Ratio IC50 in the data set filed under Homo sapiens [4] was 2; in the data set listed under Homo sapiens [5], over 2; in the data set listed under Homo sapiens [6] it was over 2; in the data set filed under Homo sapiens [7] it was over 2. Besides, the pIC50 (commonly the negative decadic logarithm of the IC50, by convention in mol/L) in [8] was under 4.30; in data set [9], 5.59; in data set [10] it was 4.70; in [11] it was 5.23.

As to `O=C(O)c1ccc(CN2C(=O)/C(=C/c3ccc(OCCc4ccccc4)cc3)S/C2=N\c2ccccc2)cc1`, the inhibition result in [12] was “Active”. Further, the viability at 2 h in [1] was at least 80%. Moreover, the pKi in [2] was 6.30. The Activity in [13] came out at 50%. Further, the Ratio IC50 in the data set filed under Homo sapiens [5], in the data set listed under Homo sapiens [6] and in the data set filed under Homo sapiens [7] was over 2 throughout. Moreover, the negative logarithm of the IC50 (pIC50) was 5.05 in [8], 5.82 in data set [9], 5.40 in data set [10] and 6.15 in data set [11].

For `COc1ccc(/C=C2\S/C(=N\c3ccccc3)N(Cc3ccc(C(=O)O)cc3)C2=O)cc1OCCc1ccccc1`, the inhibition result in data set [12] was “Active”. The viability at 2 h in data set [1] is at least 80%. For the same compound, the pKi in [14] was 5.82. Besides, in data set [3], the Activity came to 80%. Besides, the Ratio IC50 is 2 in the data set listed under Homo sapiens [4], over 2 in the data set listed under Homo sapiens [5], over 2 in the data set filed under Homo sapiens [6] and over 2 in the data set listed under Homo sapiens [7]. Also, the pIC50 in data set [8] is under 4.30; in data set [9], 5.77; in [10], 4.76; in data set [11], 5.37.

As to `COc1cc(/C=C2\SC(=O)N(Cc3ccc(C(=O)O)cc3)C2=O)ccc1OCCc1ccccc1`, the inhibition entry in data set [15] and in data set [12] was “Active” each time. In data set [1], the viability at 2 h is at least 80%. Further, the pKi in data set [16] was 5.85. For the same compound, in [3], the Activity is 80%. The Ratio IC50 in the data set filed under Homo sapiens [4] was 2; in the data set filed under Homo sapiens [5], over 2; in the data set filed under Homo sapiens [6], over 2; in the data set filed under Homo sapiens [7], over 2. The pIC50 is under 4.30 in [8], 5.96 in data set [9], 4.97 in data set [10] and 5.46 in [11].
